# Sampled rows, rich in hits. Any-hit rate of the full collection: about 0.74%.
# Biofilm kill mix – mixtures killing C. albicans biofilm; C. albicans biofilm persisters + clotrimazole, fluorescence viability; primary screen in compound mixtures of four per well; inhibition, % at 7.6 µM; 0.02% of 120,000 active;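 active = inhibition above 30.3% in the primary screen of four-compound pools, then above 30% when the compound was retested; inconclusive = passed the primary limit but could not be retested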;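 note: compounds exposed to preformed 24 h biofilms for 48 h; 0% = untreated biofilm control and 100% = clotrimazole plus chlorhexidine kill blank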
#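 Test system: C. albicans CAF4-2 wild-type biofilms; buffer or medium: RPMI/MOPS medium, pH 7.0; schedule: 24 h biofilm formation, then 48 h compound exposure, 37 °C; detection: Alamar Blue fluorescence; measure: percent inhibition of biofilm viability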
# RGS16-Gao – modulates binding between human RGS16 and Galphao; bead-based flow cytometry RGS16-Galphao binding, fluorescence; actives lie on both sides; binding response (% of control), % at 10 µM; O15492+P09471; 0.38% of 220,000 active;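 note: Galphao activated by GDP with aluminum fluoride before binding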
# RGS7-Gao reg – regulators of human RGS7-Galphao interaction. P09471. Multiplexed bead flow cytometry, RGS7-Galphao binding; actives lie on both sides. binding response (% of control), % at 10 µM. 0.35% of 220,000 active. AID 1439; in the data active = binding response below about 49% or above about 150%; inconclusive = no clear call, values can overlap the other calls; inactive = in between;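 note: fluorescent Galphao held in activated GDP-AlF4 state binding bead-coupled RGS7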
# Target sequence (P09471 whole entry, looked up): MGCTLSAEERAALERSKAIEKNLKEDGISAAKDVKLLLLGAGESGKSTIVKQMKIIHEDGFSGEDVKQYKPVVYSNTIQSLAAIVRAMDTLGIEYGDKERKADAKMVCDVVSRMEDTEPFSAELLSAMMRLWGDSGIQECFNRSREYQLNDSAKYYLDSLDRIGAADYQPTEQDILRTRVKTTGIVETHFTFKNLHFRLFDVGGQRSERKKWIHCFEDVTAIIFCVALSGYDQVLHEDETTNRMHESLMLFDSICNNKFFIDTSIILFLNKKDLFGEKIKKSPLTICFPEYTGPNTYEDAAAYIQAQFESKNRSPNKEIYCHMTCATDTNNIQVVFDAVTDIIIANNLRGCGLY
# RGS8-Gao – regulators of human RGS8-Galphao interaction; P09471; multiplexed bead flow cytometry, RGS8-Galphao binding; actives lie on both sides; response (percent of control binding), % at 10 µM; 0.34% of 220,000 active; in the data active = response below about 60% or above about 140%; inactive = in between;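 note: Galphao activated as the GDP aluminium fluoride complex binding bead-coupled RGS8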
# RGS4-Gao reg – human RGS4-Galphao interaction regulation | P09471 | Multiplexed bead flow cytometry, RGS4-Galphao binding; actives lie on both sides | binding response (% of control), % at 10 µM | 0.33% of 220,000 active | AID 1415; in the data active = binding response below about 49% or above about 150%; inactive = in between;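 note: fluorescent Galphao activated with aluminum fluoride binding bead-coupled RGS4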
# RGS-Gao – RGS4-Galphao interaction regulator (human). shares compounds with RGS16-Gao. multiplexed bead flow cytometry, RGS–Galpha-o binding. RGS4–Galpha-o binding response, % at 10 µM. 99% of 1,600 active. AID 1504;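 note: fluorescently labeled Galpha-o bound to GDP with aluminium fluoride binding biotinylated RGS beads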
# Avidin counter – biotin-avidin bead binding disruption counter-screen. shares compounds with RGS16-Gao. streptavidin beads, fluorescein-biotin binding, flow cytometry. inhibition, % at 10 µM. 1,700 tested, under 10 active;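 active = inhibition above 50%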;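 note: median green fluorescence of gated singlet beads compared with DMSO control wells; 0% = DMSO wells and 100% = complete loss of bead fluorescence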
# RGS8-Gao single – RGS8-Galphao interaction regulation, single point confirmation. shares compounds with RGS16-Gao. bead-based flow cytometry RGS8-Galphao binding, fluorescence; actives lie on both sides. binding response (% of control), % at 10 µM. 3% of 1,700 active. AID 1836; in the data active = binding response below about 72% or above about 130%; inactive = in between;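 note: Galphao activated as GDP AlF4 complex before binding bead RGS8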
# RGS7-Gao single – confirmation of regulators of human RGS7-Galphao interaction; AID 1837; 7.8% of 1,700 active; bead-based flow cytometry RGS7-Galphao binding; actives lie on both sides; response (percent of control binding), % at 10 µM; shares compounds with RGS16-Gao; in the data active = response below about 75% or above about 130%; inactive = in between;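 note: fluorescent Galphao activated with GDP and aluminum fluoride binding bead-coupled RGS7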
# RGS16-Gao single – confirmation of regulators of human RGS16-Galphao interaction. 4% of 1,700 active. bead-based flow cytometry, RGS16-Galphao binding; actives lie on both sides. response (% of control binding), % at 10 µM. shares compounds with RGS16-Gao; in the data active = response below about 74% or above about 130%; inactive = in between;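 note: Galphao activated as the GDP aluminium fluoride complex binding bead-coupled RGS16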
# RGS4-Gao confirm – RGS4-Galphao interaction regulation, single point confirmation | 4% of 1,700 active | AID 1840 | shares compounds with RGS16-Gao | binding response (% of control), % at 10 µM | RGS4-Galphao binding, multiplexed bead flow cytometry; actives lie on both sides; in the data active = binding response below about 74% or above about 130%; inactive = in between
# RGS19-Gao conf – RGS19-Galphao interaction regulation, single point confirmation. shares compounds with RGS16-Gao. bead-based flow cytometry RGS19-Galphao binding; actives lie on both sides. response (percent of control binding), % at 10 µM. 5% of 1,700 active. AID 1841; in the data active = response below about 50% or above about 160%; inactive = in between;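 note: 100% = no compound control and 0% = blank background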
# Active calls of the source: *; i = inactive; ? = inconclusive; nt = no result shown; [ ] = remark or other dose. Unless noted, the rule behind the calls is not given here.
SMILES,Biofilm kill mix,RGS16-Gao,RGS7-Gao reg,RGS8-Gao,RGS4-Gao reg,RGS-Gao,Avidin counter,RGS8-Gao single,RGS7-Gao single,RGS16-Gao single,RGS4-Gao confirm,RGS19-Gao conf
Cc1ccc(C)c(NC(=O)CSc2nnc(-c3ccccc3)n2N)c1,nt,428,112,141*[activator],119,119*,-1,100,95,101,98,91
O=C(C[n+]1cccc(CNC(=O)c2ccc(OC(F)F)cc2)c1)Nc1cccc(C(F)(F)F)c1,12,107,104,106,105,nt,nt,nt,nt,nt,nt,nt
Oc1oc(-c2ccc(Br)cc2)nc1C=Nc1ccc(Br)cn1,9,161,138,146*[activator],134,134*,0,103,93,100,94,107
CC(CCOC1=NS(=O)(=O)c2ccccc21)NC(=O)C(=O)Nc1ccccc1 (stereo not drawn),3,42,?,61,23*,nt,2,131*[activator],556*[activator],286*[activator],466*[activator],211*[activator]
S=C1NCN(Cc2cccnc2)CN1c1cccc2ccccc12,22,26,?,44*,26*,nt,-1,98,90,97,98,92
Cn1nc(C(C)(C)C)c(NC(=O)c2cccs2)c1C(C)(C)C,20,101,?,104,101,nt,nt,nt,nt,nt,nt,nt
O=[N+]([O-])c1cccc(-c2noc(-c3cccs3)n2)c1,24,95,?,102,90,nt,nt,nt,nt,nt,nt,nt
Cc1[nH]n(-c2ccccc2)c(=S)c1C=Nc1cccc([N+](=O)[O-])c1,nt,19*,107,69,95,95*,0,54*,84,5.9*,86,9.1*
CN(C)/C=C1\C=C2C(=O)c3ccccc3N2C1=O,28,224*[activator],?,137,242*[activator],nt,1,143*[activator],355*[activator],268*[activator],271*[activator],374*[activator]
CCCSc1nnc2c(n1)OC(c1cccn1C)N(C(C)=O)c1ccccc1-2 (stereo not drawn),nt,108,103,105,104,nt,nt,nt,nt,nt,nt,nt
CC(C)(C)Sc1ccccc1S(=O)(=O)C(C)(C)C,13,105,?,99,110,nt,nt,nt,nt,nt,nt,nt
CC(C)n1nc(C(=O)OCC(=O)c2c[nH]c3ccccc23)c2ccccc2c1=O,nt,nt,nt,nt,nt,nt,0,91,81,84,87,61
COc1ccc(NC(=S)N2CCNC(=O)C2CC(=O)Nc2cccc(Cl)c2C)cc1 (stereo not drawn),7,9.7*,94,79,95,95*,0,95,95,94,96,92
COc1ccccc1C1=NNC(=Nc2cccc(S(=O)(=O)N(C)C)c2)SC1,4,102,104,100,102,nt,nt,nt,nt,nt,nt,nt
CC(CNCC1CCCO1)COc1cccc2ccccc12 (stereo not drawn),nt,i,127,176*[activator],117,117*,3,103,99,107,101,112
O=C(NCC1CC1)NC(=O)c1c(F)cccc1Cl,13,9.3*,?,42*,5.7*,nt,0,102,99,103,104,105
Cc1cc(NC(=O)Nc2cc(C)nn2-c2ccccc2)n(-c2ccccc2)n1,nt,105,101,100,102,nt,nt,nt,nt,nt,nt,nt
CCNC(=S)N(Cc1ccc2c(c1)OCO2)C1CC(=O)N(c2ccc(OC)cc2)C1=O (stereo not drawn),nt,32,82,71,85,nt,nt,nt,nt,nt,nt,nt
O=C(Nc1cc(S(=O)(=O)Nc2ccccc2Cl)ccc1O)c1sc2cc(Cl)ccc2c1Cl,14,104,96,101,98,nt,nt,nt,nt,nt,nt,nt
C/C=C\C(=O)Nc1cccc(C2=NOC3(C2)C[C@@H](C(N)=O)N(C(=O)c2ccc(OC)cc2)C3)c1 (stereo partly drawn),17,98,?,102,99,nt,nt,nt,nt,nt,nt,nt

# Source: PubChem BioAssay (several laboratories)
